Assay [1] concerns Rhizoctonia solani. In words: Antifungal activity against Rhizoctonia solani DL5588 assessed as colony reduction at 100 ug/disk after 2 to 6 days by paper disk agar diffusion method relative to control. The arrangement: scale not given: the % may be the effect or the level left. The format is functional. In a few lines: (§1)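 Tested on one-fourth-strength potato dextrose agar. A 5-mm mycelial agar plug from the colony edge was placed at the dish centre. A 6-mm disc with the compound in Me₂CO and an Me₂CO-only control disc were set on opposite sides, each 30 mm from the plug. After 2-6 days, colony radii were measured along the line joining the discs. Values are the mean of nine (3 weighings × 3 discs), analysed by two-way ANOVA.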
(In agar diffusion tests the substance spreads into inoculated agar from a disc or well.)

The test system of assay [2] is Rhizoctonia solani. Nature of the assay: Antifungal activity against Rhizoctonia solani DL5588 assessed as colony reduction at 200 ug/disk after 2 to 6 days by paper disk agar diffusion method relative to control. The format is functional. The arrangement: scale not given: the % may be the effect or the level left. In a few lines: as §1
Assay [3] has as its system Globisporangium ultimum. Nature of the assay: Antifungal activity against Pythium ultimum RG-5601 assessed as colony reduction at 100 ug/disk after 2 to 6 days by paper disk agar diffusion method relative to control. The arrangement: scale not given: the % may be the effect or the level left. The format is functional. In a few lines:
(§2)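 Paper-disc agar-diffusion on one-fourth-strength PDA. Mycelial agar plug (5 mm) from culture edge placed at plate centre; 6-mm disc loaded with compound in Me2CO and Me2CO-only control disc set on opposite sides, each 30 mm from plug. After 2-6 days (per growth rate), colony radii measured along line joining disc centres. Three separate weighings × three discs (nine) per organism; two-way ANOVA.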

In assay [4] the test system is Globisporangium ultimum. In words: Antifungal activity against Pythium ultimum RG-5601 assessed as colony reduction at 200 ug/disk after 2 to 6 days by paper disk agar diffusion method relative to control. The format is functional. Set-up: scale not given: the % may be the effect or the level left. In a few lines:
as §2

Assay [5] has as its system Botrytis cinerea. In words: Antifungal activity against Botrytis cinerea DL6050 assessed as colony reduction at 100 ug/disk after 2 to 6 days by paper disk agar diffusion method relative to control. The arrangement: scale not given: the % may be the effect or the level left. The class given is functional. In a few lines: as §1
For assay [6], the system named is Botrytis cinerea. In words: Antifungal activity against Botrytis cinerea DL6050 assessed as colony reduction at 200 ug/disk after 2 to 6 days by paper disk agar diffusion method relative to control. The arrangement: scale not given: the % may be the effect or the level left. The class given is functional. In a few lines: as §1
In assay [7] the test system is Athelia rolfsii. In words: Antifungal activity against Sclerotium rolfsii RG-1984 assessed as colony reduction at 100 ug/disk after 2 to 6 days by paper disk agar diffusion method relative to control. The class given is functional, Agroathelia rolfsii. Set-up: scale not given: the % may be the effect or the level left. In a few lines: as §2
Assay [8] deals with Athelia rolfsii. Nature of the assay: Antifungal activity against Sclerotium rolfsii RG-1984 assessed as colony reduction at 200 ug/disk after 2 to 6 days by paper disk agar diffusion method relative to control. The format is functional, Agroathelia rolfsii. The arrangement: scale not given: the % may be the effect or the level left. In a few lines: as §2
Assay [9] concerns Colletotrichum gloeosporioides. In words: Antifungal activity against Colletotrichum gloeosporioides DL5605 assessed as colony reduction at 100 ug/disk after 2 to 6 days by paper disk agar diffusion method relative to control. Set-up: scale not given: the % may be the effect or the level left. The format is functional. In a few lines: as §1
For assay [10], the system named is Colletotrichum gloeosporioides. Nature of the assay: Antifungal activity against Colletotrichum gloeosporioides DL5605 assessed as colony reduction at 200 ug/disk after 2 to 6 days by paper disk agar diffusion method relative to control. The class given is functional. Set-up: scale not given: the % may be the effect or the level left. In a few lines: as §1
The subject of assay [11] is Fusarium oxysporum. In words: Antifungal activity against Fusarium oxysporum Fo0593-22 assessed as colony reduction at 100 ug/disk after 2 to 6 days by paper disk agar diffusion method relative to control. The arrangement: scale not given: the % may be the effect or the level left. The class given is functional. In a few lines: as §1
Assay [12] concerns Fusarium oxysporum. In words: Antifungal activity against Fusarium oxysporum Fo0593-22 assessed as colony reduction at 200 ug/disk after 2 to 6 days by paper disk agar diffusion method relative to control. The format is functional. The arrangement: scale not given: the % may be the effect or the level left. In a few lines: as §1
Assay [13] relates to Bacillus subtilis. In words: Antibacterial activity against Bacillus subtilis Bs1091 at 100 ug/disk by paper disk agar diffusion method. The class given is functional. The following applies: read-out: IZ. In a few lines: (§3)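 Paper-disc agar-diffusion assay on Luria agar (tryptone, yeast extract, NaCl, agar), the medium used for maintaining and testing the bacteria. The compound was dissolved in Me₂CO and absorbed onto 6-mm paper discs at the stated amount per disc. Three separately weighed solutions were used, with three discs each, giving nine measurements per organism.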

Assay [14] has as its system Bacillus subtilis. In words: Antibacterial activity against Bacillus subtilis Bs1091 at 200 ug/disk by paper disk agar diffusion method. The class given is functional. The following applies: read-out: IZ. In a few lines: as §3
The subject of assay [15] is Pantoea agglomerans. Nature of the assay: Antibacterial activity against Erwinia herbicola SM-824 at 100 ug/disk by paper disk agar diffusion method. The format is functional. The following applies: read-out: IZ. In a few lines: as §3
Assay [16] deals with Pantoea agglomerans. Nature of the assay: Antibacterial activity against Erwinia herbicola SM-824 at 200 ug/disk by paper disk agar diffusion method. The format is functional. The following applies: read-out: IZ. In a few lines:
as §3

Assay [17] deals with Staphylococcus. In words: Antibacterial activity against Staphylococcus albus Sal1091-4 at 100 ug/disk by paper disk agar diffusion method. The following applies: read-out: IZ. The class given is functional. In a few lines: as §3
The subject of assay [18] is Staphylococcus. Nature of the assay: Antibacterial activity against Staphylococcus albus Sal1091-4 at 200 ug/disk by paper disk agar diffusion method. The following applies: read-out: IZ. The class given is functional. In a few lines:
as §3

Assay [19] concerns Pseudomonas fluorescens. Nature of the assay: Antibacterial activity against Pseudomonas fluorescens PFM2 at 100 ug/disk by paper disk agar diffusion method. The class given is functional. The following applies: read-out: IZ. In a few lines:
as §3

Assay [20] concerns Pseudomonas fluorescens. Nature of the assay: Antibacterial activity against Pseudomonas fluorescens PFM2 at 200 ug/disk by paper disk agar diffusion method. The class given is functional. The following applies: read-out: IZ. In a few lines: as §3
Assay [21] concerns Zymoseptoria tritici. In words: Antifungal activity against Septoria tritici ISR-SE93 assessed as diameter of zone of inhibition at 100 ug/disk after 2 to 6 days by paper disk agar diffusion method. The following applies: read-out: IZ.
Assay [22] deals with Zymoseptoria tritici. Nature of the assay: Antifungal activity against Septoria tritici ISR-SE93 assessed as diameter of zone of inhibition at 200 ug/disk after 2 to 6 days by paper disk agar diffusion method. The following applies: read-out: IZ.

Results on 2 compounds are retold here after ChEMBL document CHEMBL1148053, “(+)-(S)-dihydroaeruginoic acid, an inhibitor of Septoria tritici and other phytopathogenic fungi and bacteria, produced by Pseudomonas fluorescens” (1994).

Regarding `O=C(O)[C@H]1CSC(c2ccccc2O)=N1`, the Activity in [1] was 1%; in assay [2], 5%; in assay [3] it was 22%; in assay [4] it was 43%; in assay [5], 27%; in assay [6], 43%. Also, the Activity in assay [7] is 32%; in assay [8], 53%; in assay [9], 8%; in assay [10], 10%; in assay [11], 8%; in [12] it was 15%. For the same compound, the zone of inhibition at 100 µg/disc was 10.8 mm in [13]; 6.7 mm in [15]; 20.2 mm in assay [17]; 0 mm in [19]; 0 mm in [21]. Also, the zone of inhibition at 200 µg/disc in [14] was 13.3 mm; in assay [16], 8.7 mm; in assay [18] it was 26.2 mm; in assay [20], 0 mm; in [22] it was 13 mm.
Regarding `O=C(O)[C@@H]1CSC(c2ccccc2O)=N1`, the Activity is recorded as 6% in assay [1]; 17% in assay [2]; 12% in [3]; 33% in assay [4]; 36% in assay [5]; 46% in [6]. The Activity in assay [7] worked out at 32%; in assay [8], 52%; in [9] it was 8%; in assay [10], 9%; in assay [11] it was 5%; in assay [12] it was 11%. The zone of inhibition at 100 µg/disc in [13] turned out to be 14.9 mm; in [15] it was 8.2 mm; in assay [17], 22 mm; in assay [19], 0 mm; in [21] it was 0 mm. Besides, the zone of inhibition at 200 µg/disc in assay [14] was determined as 19.7 mm; in [16], 10.4 mm; in assay [18], 28.2 mm; in assay [20], 0 mm; in assay [22], 13 mm.
